# Screens as filed in PubChem BioAssay.
# INS promoter act: TRM-6 insulin promoter activation; TRM-6 cells, insulin promoter eGFP reporter, imaging; plate-scaled: unstimulated 0, stimulated control 100; AID 1296; 130,000 compounds, 0.81% hits; activation, % at 2 µM;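 active = activation at 2 µM above a set limit, confirmed on inspection of the cell images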;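 also: share of cells whose green reporter signal exceeds an intensity cutoff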
#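 System – human fetal islet-derived TRM-6 cells with tamoxifen-inducible insulin promoter–eGFP reporter · Amount – 1,000 cells per well · Schedule – overnight tamoxifen, then two-day compound incubation at 37 °C · Detection – high-content imaging of fixed cells with Hoechst nuclear stain · Read-out – percent cells above green-intensity threshold, converted to percent activation versus plate controls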
# The depositor's hits bear a star; [ ] = another dose, or the depositor's remark. Only a selection was taken, and hits are over-represented in it overall.
SMILES,INS promoter act
C[C@]12CC[C@@H](O)C[C@@H]1CC[C@@H]1[C@@H]2CC[C@]2(C)[C@@H](O)CC[C@@H]12,-10
c1ccc(-c2ccc(-c3n(-c4ccccn4)c4ccccc4[n+]3-c3ccccn3)cc2)cc1,0
CCC1(C)OC(c2ccccc2)=C/C(=C/C=C2C(=O)NC(=O)NC2=O)O1 (stereo unspecified),7
O=C(Nc1ccc(Cl)cc1C(=O)c1ccccc1Cl)c1ccco1,230*
OC1/C(=C/c2ccc(F)cc2)N2CCC1CC2 (stereo unspecified),0
CCC(C)C12CN3CCN(CC(C)(C3)C1=O)C2 (stereo unspecified),3
CCOC(=O)c1cc(C(O)(C(=O)OC)C(F)(F)F)c(/N=C/N(C)C)o1 (stereo unspecified),-5
Cc1ccc(C(=O)Nc2ccc(Cl)cc2C(=O)c2ccccc2)cc1,113
CCCCOc1nc2ccccc2c(=O)n1-c1ccccc1,3
S=C1CN=C(c2ccccc2)c2cc(Cl)ccc2N1,0
CC(C)C12CN3CCN(CC(C3)C1O)C2 (stereo unspecified),305
CCCCC/C(=N\O)c1c[nH]c2ccccc12,0
O=c1c2ccccc2nc(-c2ccco2)n1-c1cccnc1,-3
Brc1ccc(C2N3CCCN23)cc1 (stereo unspecified),508*
CCOC(=O)[C@@]1(C#N)[C@@H]2C=CC(C(N)=O)=CN2[C@@H](C(N)=O)[C@@H]1c1cccc(Cl)c1,3
Cc1ccc(C2N(c3ccccn3)C(=O)C3CCCN32)o1 (stereo unspecified),7
COCCNCCOc1ccc(C(C)(C)c2ccccc2)cc1,108
O=C(COc1ccccc1)Nc1ccc(Cl)cc1C(=O)c1ccccc1,117
CC1C(c2cccs2)=[N+]([O-])C(C)(C(=O)c2ccc(Cl)cc2)N1O (stereo unspecified),-8
O=c1c2ccccc2nc(SCC2CCCCO2)n1-c1ccccc1 (stereo unspecified),367*
O=C(CNC(=O)OCc1ccccc1)Nc1ccc(Br)cc1C(=O)c1ccccc1,0
O=C(c1ccccc1F)c1cn(CC(=O)N2CCCCC2)c2ccccc12,-3
O=C(/C=C/C=C/c1ccccc1)CC1(O)C(=O)Nc2ccccc21 (stereo unspecified),-2
O=C1NC(=S)N(Cc2ccco2)C(=O)/C1=C\c1cccs1,0
CCN(CC)CCCNC(=O)c1c(O)c2ccccc2n(Cc2ccccc2)c1=O,5
COc1ccc(N=C2SCCCN2C)cc1,512*
CCOC(=O)c1cc(CC)sc1/N=C/C1C(=O)NC(=S)NC1=O,295*
CCN(c1ccc(C(O)(C(=O)OC)C(F)(F)F)cc1)S(=O)(=O)c1ccccc1 (stereo unspecified),-4
COc1ccccc1Cn1c(SCC(=O)C(C)(C)C)nc2cc(C(=O)N3CCC4(CC3)OCCO4)ccc2c1=O,0
CCN1/C(=C\C=C\C2=[N+](CC)c3ccccc3C2(C)C)C(C)(C)c2ccccc21,257*[toxic and fluoresces]
